ChEMBL document CHEMBL1800044, “Structure-based design of novel boronic acid-based inhibitors of autotaxin” (J Med Chem, 2011)

molecular target: Autotaxin (Homo sapiens, UniProt Q13822); experiment: Inhibition of 6x-histidine-tagged human recombinant ATX expressed in HEK293 cells assessed as choline release using lysophosphatidylcholine as substrate after 4 hrs by choline release assay
In short: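 Recombinant ATX at 10 nM final (~20 nM in enzyme half) in 50 mM Tris-HCl pH 7.4, 0.01% Triton X-100, inhibitor added in DMSO. LPC (18:1) at 40 μM final, buffer with 10 mM MgCl2 and 10 mM CaCl2. Ten concentrations, 0.01–30 μM. Controls were DMSO alone and LPC without enzyme.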

| IC50 [nM] | Structure (SMILES) |
| --- | --- |
| 147 | O=C(Nc1ccc(B(O)O)cc1)c1ccc(/C=C2\SC(=O)N(Cc3ccc(F)cc3)C2=O)cc1 |
| 71 | O=C(NCc1ccc(B(O)O)cc1)c1ccc(/C=C2\SC(=O)N(Cc3ccc(F)cc3)C2=O)cc1 |
| 10 | O=C(Nc1ccc(/C=C2\SC(=O)N(Cc3ccc(F)cc3)C2=O)cc1)c1ccc(B(O)O)cc1 |
| 8.3 | O=C1S/C(=C\c2ccc(NCc3ccc(B(O)O)cc3)cc2)C(=O)N1Cc1ccc(F)cc1 |
| > 5000 | O=C1S/C(=C\c2ccc(/C=C/c3ccc(B(O)O)cc3)cc2)C(=O)N1Cc1ccc(F)cc1 |
| 25 | O=C1SC(Cc2ccc(OCc3ccc(B(O)O)cc3)cc2)C(=O)N1Cc1ccc(F)cc1 (centres undefined) |
| 1590 | O=C1SC(Cc2ccc(OCc3ccc(B(O)O)cc3)cc2)C(O)N1Cc1ccc(F)cc1 (centres undefined) |
| 683 | O=c1sc(Cc2ccc(OCc3ccc(B(O)O)cc3)cc2)cn1Cc1ccc(F)cc1 |
| 26 | O=C1N/C(=C\c2ccc(OCc3ccc(B(O)O)cc3)cc2)C(=O)N1Cc1ccc(F)cc1 |
| 5.3 | CN1C(=O)N(Cc2ccc(F)cc2)C(=O)/C1=C\c1ccc(OCc2ccc(B(O)O)cc2)cc1 |
| 6.7 | CN1C(=O)N(Cc2ccc(F)cc2)C(=O)/C1=C/c1ccc(OCc2ccc(B(O)O)cc2)cc1 |
| 7.3 | O=C1C/C(=C\c2ccc(OCc3ccc(B(O)O)cc3)cc2)C(=O)N1Cc1ccc(F)cc1 |
| 55 | O=C1[C@@H]2Cc3ccc(OCc4ccc(B(O)O)cc4)cc3CN2C(=O)N1Cc1ccc(F)cc1 |
| 59 | O=C1[C@H]2Cc3ccc(OCc4ccc(B(O)O)cc4)cc3CN2C(=O)N1Cc1ccc(F)cc1 |
